Activity calls are given as the source filed them. No rule for the calls is given here.

Consider one compound from ChEMBL document CHEMBL2046381, “Defining the mechanism of action and enzymatic selectivity of psammaplin A against its epigenetic targets” (J Med Chem, 2012).

Experiment [1] concerns the target T1, Histone deacetylase-like amidohydrolase (Alcaligenes sp. (strain DSM 11172) (Bordetella sp. (strain FB188))) (UniProt Q70I53).
T1 sequence (whole entry): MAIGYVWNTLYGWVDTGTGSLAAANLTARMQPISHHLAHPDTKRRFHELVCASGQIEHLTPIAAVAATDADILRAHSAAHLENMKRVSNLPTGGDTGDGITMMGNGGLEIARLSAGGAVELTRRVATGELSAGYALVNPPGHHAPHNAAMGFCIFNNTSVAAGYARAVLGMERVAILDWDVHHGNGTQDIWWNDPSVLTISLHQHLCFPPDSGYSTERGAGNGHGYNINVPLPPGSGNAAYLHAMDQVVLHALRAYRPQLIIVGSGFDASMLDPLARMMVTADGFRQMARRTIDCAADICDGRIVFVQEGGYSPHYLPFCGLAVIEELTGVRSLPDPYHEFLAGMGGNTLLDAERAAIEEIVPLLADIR
Nature of the experiment: Inhibition of Bordetella sp. (strain FB188) N-terminus His-tagged HDAH expressed in Escherichia coli BL21 (DE3) up to 100 uM. The note with it: Alcaligenaceae bacterium FB188. A digest of the protocol:
(§1)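 Recombinant N-terminal His6-tagged HDAH from Bordetella strain FB188, expressed in E. coli BL21, purified on zinc-loaded His-Trap column, eluted with 500 mM imidazole, dialyzed into assay buffer (>98% pure by SDS-PAGE). Tested directly against compounds; thiols generated in situ from disulfides with TCEP.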

In experiment [2] the target is T2, Histone deacetylase-like amidohydrolase (Alcaligenes sp. (strain DSM 11172) (Bordetella sp. (strain FB188)), UniProt Q70I53).
T2 sequence (Q70I53 whole entry): T1 sequence (whole entry)
Nature of the experiment: Inhibition of Bordetella sp. (strain FB188) N-terminus His-tagged HDAH expressed in Escherichia coli BL21 (DE3). Further details: species or system Alcaligenaceae bacterium FB188. Put shortly:
as §1

A further experiment concerns the target Histone deacetylase 1 (Homo sapiens, UniProt Q13547). The experiment in a line: Inhibition of human recombinant HDAC1 using Boc-lys(Ac)-AMC as substrate preincubated for 20 mins with substrate measured after 60 mins by fluorescence analysis.
In experiment [3] the test system is MCF7. Nature of the experiment: Growth inhibition of human MCF7 cells after 96 hrs by sulphorhodamine B assay. The format is functional. The note with it: MCF7, 96 h. A digest of the protocol: (§2)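 SRB growth assay; MCF7 and WI38 seeded 4000 cells/well, A549 2000 cells/well, attached overnight, then exposed to freshly made drug solutions (0.1 to 50 μM) for 96 h. Fixed with cold 10% TCA, stained with 0.4% SRB; absorbance at 540 nm as percent of untreated control, IC50 from mean absorbance.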
In general terms: The SRB assay estimates cell density from bound dye.

In another experiment the test system is A549. The experiment in a line: Growth inhibition of human A549 cells after 96 hrs by sulphorhodamine B assay. The format is functional. The following applies: A549, 96 h. A digest of the protocol: as §2
The test system of experiment [4] is MCF7. Nature of the experiment: Selectivity index, ratio of GI50 for human A549 cells to GI50 for human MCF7 cells. The format is functional.
A further experiment concerns the target T3, Histone deacetylase 7 (Homo sapiens, UniProt Q8WUI4).
T3 sequence (Q8WUI4 whole entry): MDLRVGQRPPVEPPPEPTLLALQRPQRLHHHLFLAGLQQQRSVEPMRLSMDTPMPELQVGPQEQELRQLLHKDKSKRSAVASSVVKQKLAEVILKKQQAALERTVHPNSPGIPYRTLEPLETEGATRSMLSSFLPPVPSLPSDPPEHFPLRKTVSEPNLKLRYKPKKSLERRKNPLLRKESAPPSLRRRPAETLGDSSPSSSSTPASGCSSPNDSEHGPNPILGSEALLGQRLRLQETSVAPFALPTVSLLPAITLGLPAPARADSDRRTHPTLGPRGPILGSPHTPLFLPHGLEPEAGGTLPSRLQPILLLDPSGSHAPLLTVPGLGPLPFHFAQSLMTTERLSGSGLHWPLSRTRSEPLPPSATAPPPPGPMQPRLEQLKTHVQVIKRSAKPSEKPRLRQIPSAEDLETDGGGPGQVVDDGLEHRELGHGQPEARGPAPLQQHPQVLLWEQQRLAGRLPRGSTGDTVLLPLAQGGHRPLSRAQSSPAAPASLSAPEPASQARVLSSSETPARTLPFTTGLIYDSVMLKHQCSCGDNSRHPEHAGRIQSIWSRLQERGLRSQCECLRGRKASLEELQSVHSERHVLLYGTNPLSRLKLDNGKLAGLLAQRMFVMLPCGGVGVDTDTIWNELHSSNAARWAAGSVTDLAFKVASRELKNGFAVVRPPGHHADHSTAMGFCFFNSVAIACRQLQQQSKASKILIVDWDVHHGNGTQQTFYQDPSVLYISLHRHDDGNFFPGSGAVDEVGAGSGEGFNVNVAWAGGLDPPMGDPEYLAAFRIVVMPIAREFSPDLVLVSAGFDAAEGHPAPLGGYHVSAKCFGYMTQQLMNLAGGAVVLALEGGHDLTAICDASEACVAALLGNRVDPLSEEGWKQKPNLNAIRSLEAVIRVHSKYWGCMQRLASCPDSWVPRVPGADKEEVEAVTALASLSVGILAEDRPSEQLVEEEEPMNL
The experiment in a line: Inhibition of human recombinant HDAC7 using Boc-lys(Ac)-AMC as substrate preincubated for 20 mins with substrate measured after 60 mins by fluorescence analysis.

A further experiment concerns the target T4, Histone deacetylase 8 (Homo sapiens, UniProt Q9BY41).
T4 sequence (Q9BY41 whole entry): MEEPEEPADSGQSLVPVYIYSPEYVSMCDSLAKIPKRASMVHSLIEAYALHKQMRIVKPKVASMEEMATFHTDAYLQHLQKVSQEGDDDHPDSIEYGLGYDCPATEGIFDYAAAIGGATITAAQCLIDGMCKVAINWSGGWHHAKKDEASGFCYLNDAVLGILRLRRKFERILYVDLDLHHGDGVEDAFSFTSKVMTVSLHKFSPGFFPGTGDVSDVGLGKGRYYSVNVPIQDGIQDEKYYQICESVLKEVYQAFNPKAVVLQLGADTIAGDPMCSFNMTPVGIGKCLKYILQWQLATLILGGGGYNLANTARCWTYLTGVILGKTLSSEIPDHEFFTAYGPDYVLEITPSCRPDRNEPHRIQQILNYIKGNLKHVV
The experiment in a line: Inhibition of human recombinant HDAC8 using Boc-lys(Ac)-AMC as substrate preincubated for 20 mins with substrate measured after 60 mins by fluorescence analysis.

Sequence of Histone deacetylase 1 (Q13547 whole entry): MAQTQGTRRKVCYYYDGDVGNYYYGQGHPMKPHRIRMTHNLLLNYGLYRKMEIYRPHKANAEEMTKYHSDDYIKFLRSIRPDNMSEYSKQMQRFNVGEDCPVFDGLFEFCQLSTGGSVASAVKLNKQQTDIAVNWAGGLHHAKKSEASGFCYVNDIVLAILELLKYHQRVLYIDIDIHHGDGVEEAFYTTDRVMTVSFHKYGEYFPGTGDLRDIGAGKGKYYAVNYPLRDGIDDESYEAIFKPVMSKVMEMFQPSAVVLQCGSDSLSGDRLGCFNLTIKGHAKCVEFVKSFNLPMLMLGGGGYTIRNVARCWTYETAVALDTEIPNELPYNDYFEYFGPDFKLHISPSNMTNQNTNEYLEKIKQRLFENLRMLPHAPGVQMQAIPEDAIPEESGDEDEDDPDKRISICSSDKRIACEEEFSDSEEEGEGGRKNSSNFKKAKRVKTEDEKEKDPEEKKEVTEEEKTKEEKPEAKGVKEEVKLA

As for `N/N=C(\Cc1ccc(O)c(Br)c1)C(=O)NCCS`, the inhibition entry in experiment [1] is “inactive”. Also, the IC50 (as a rule, the concentration at which inhibition is half-maximal) in experiment [2] was 32 µM; at Histone deacetylase 1, 0.005 µM; at Histone deacetylase 7, 45 µM; on Histone deacetylase 8, 13 µM. The GI50 (in general, the concentration at which growth is held to half of that of the control) in the experiment with MCF7 [3] turned out to be 3.42 µM; with A549 it was 33.4 µM. In the experiment on MCF7 [4], the RatioGI50 amounted to 10.
